Source: paper PMC12508127 (Nature Communications, 2025)
Values after ≈ are worked out from the molar mass of the structure shown. Like-named read-outs stand apart in the source and are kept apart here.

Key:
[1] = system: Phytophthora capsica; format: cell-based; conditions: 1.56 mg/L
[2] = Average thousand grain weight and yield increase, FHB field trial; format: in vivo, wheat; conditions: 150 g a.i./ha
In short: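 Field plots (20 m2) in Huai'an, wheat variety yannong 1212, with Fusarium graminearum head blight. Test compound as 10% emulsifiable concentrate at 112.5, 150 and 180 g a.i./ha, sprayed at early and peak anthesis. Commercial fungicides served as positive controls and water as negative control. Five-point sampling, 100 mature spikes per point, pooled, air-dried and threshed. 1000 random grains weighed, three replicates per treatment.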

[3] = system: Phytophthora infestans; format: cell-based
[4] = system: Fusarium oxysporum; format: cell-based; conditions: 1.56 mg/L
[5] = system: Fusarium pseudograminearum; format: cell-based
[6] = molecular target: porcine SDH (Sus scrofa, UniProt A5GZW8+D0VWV4+Q007T0); assay: SDH activity assay; format: biochemical; conditions: read-out: Ki, Porcine; inhibition constant against porcine SDH
[7] = system: Alternaria alternata; format: cell-based; conditions: 1.56 mg/L
[8] = system: deoxynivalenol (DON) content; format: in vivo, wheat; conditions: field; for DON content: wheat flour
[9] = system: cucumber powdery mildew (CPM, Sphaerotheca fuliginea); conditions: in vivo
[10] = system: FHB (Fusarium graminearum); conditions: in vivo
[11] = system: WPM (Erysiphe graminis); format: in vivo; conditions: WPM field trial, 187.5 g a.i./ha
[12] = system: zebrafish (Brachydanio rerio H-B.); assay: Acute toxicity zebrafish, static test; format: in vivo
In short: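 Juvenile zebrafish (not sexually mature) held at 22–23 °C on a 16–8 h light-dark cycle. Static exposure followed the national fish acute toxicity guideline. Definitive test used 1.20, 1.00, 0.833, 0.694, 0.578 and 0.482 mg a.i./L, with dechlorinated tap water as blank control. One replicate of 10 fish per group.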

[13] = system: Ustilaginoidea virens; format: cell-based; conditions: 1.56 mg/L
[14] = system: Sclerotinia sclerotiorum; format: cell-based; conditions: 1.56 mg/L
[15] = system: Fusarium graminearum; format: cell-based
[16] = molecular target: ScSDH (Saccharomyces cerevisiae, UniProt P21801+P33421+P37298+Q00711); assay: SDH activity assay; format: biochemical
[17] = system: Alternaria solani; format: cell-based; conditions: 1.56 mg/L
[18] = system: wheat powdery mildew (WPM, Erysiphe graminis); format: in vivo; conditions: greenhouse
[19] = system: Exserohilum turcicum; format: cell-based; conditions: 1.56 mg/L

ScSDH, sequence (Q00711 29-640): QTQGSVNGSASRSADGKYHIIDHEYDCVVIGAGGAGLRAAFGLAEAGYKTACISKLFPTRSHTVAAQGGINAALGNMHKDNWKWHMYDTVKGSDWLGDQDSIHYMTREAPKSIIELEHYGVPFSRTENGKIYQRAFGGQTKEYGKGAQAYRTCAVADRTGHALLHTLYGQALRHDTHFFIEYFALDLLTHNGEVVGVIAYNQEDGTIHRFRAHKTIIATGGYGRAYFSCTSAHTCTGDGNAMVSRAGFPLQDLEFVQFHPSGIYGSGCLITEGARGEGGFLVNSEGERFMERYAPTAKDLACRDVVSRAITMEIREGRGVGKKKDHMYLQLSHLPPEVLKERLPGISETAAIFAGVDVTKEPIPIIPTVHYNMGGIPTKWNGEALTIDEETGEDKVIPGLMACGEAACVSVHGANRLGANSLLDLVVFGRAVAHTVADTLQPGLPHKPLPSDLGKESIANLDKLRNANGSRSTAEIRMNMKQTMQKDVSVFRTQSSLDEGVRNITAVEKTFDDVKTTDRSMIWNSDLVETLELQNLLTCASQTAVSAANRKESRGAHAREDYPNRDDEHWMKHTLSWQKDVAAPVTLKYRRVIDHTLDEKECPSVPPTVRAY
ScSDH, sequence (P21801 21-266): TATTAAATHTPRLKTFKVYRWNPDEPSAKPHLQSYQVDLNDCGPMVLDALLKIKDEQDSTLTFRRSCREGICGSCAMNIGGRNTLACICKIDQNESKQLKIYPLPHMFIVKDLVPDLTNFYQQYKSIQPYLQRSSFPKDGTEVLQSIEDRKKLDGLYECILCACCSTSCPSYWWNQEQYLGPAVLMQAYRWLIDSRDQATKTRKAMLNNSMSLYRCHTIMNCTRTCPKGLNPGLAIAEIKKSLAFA
ScSDH, sequence (P33421 51-198): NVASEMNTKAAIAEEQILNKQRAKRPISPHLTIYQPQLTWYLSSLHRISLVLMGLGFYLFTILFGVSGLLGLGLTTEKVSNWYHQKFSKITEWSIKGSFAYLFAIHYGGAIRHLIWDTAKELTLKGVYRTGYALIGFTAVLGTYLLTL
ScSDH, sequence (P37298 32-181): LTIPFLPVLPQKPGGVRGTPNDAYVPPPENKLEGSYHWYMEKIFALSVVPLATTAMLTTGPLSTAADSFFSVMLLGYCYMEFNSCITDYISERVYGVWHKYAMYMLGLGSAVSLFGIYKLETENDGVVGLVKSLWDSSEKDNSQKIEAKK
porcine SDH, sequence (Q0QF01 43-664 partner): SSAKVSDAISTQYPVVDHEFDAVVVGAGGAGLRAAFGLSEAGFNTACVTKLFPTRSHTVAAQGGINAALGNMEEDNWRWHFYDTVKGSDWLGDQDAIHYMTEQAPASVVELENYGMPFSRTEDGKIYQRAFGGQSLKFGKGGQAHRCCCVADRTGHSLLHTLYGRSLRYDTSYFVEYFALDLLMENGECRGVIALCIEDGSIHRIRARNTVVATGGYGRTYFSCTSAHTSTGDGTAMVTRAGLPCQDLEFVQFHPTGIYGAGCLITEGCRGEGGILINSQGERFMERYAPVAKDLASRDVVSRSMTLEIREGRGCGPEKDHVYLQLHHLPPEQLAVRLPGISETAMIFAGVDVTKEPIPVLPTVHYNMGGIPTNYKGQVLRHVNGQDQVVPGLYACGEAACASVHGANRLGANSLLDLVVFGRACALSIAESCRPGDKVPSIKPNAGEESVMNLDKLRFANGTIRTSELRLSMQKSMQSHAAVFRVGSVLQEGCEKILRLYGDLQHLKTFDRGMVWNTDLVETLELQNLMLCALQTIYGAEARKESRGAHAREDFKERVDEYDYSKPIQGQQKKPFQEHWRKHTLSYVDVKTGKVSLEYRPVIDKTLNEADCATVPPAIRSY
porcine SDH, sequence (Q007T0 29-280): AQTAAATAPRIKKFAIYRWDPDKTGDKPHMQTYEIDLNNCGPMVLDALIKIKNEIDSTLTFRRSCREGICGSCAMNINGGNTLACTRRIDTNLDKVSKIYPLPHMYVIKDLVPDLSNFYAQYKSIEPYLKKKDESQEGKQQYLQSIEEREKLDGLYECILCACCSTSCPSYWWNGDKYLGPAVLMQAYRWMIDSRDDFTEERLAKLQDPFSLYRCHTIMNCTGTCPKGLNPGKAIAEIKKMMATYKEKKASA
porcine SDH, sequence (D0VWV4 30-169): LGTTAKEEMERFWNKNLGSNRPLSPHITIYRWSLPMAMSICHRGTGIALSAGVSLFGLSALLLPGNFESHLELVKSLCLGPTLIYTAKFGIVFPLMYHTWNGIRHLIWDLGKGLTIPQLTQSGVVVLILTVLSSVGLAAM
porcine SDH, sequence (A5GZW8 57-159 limits assumed): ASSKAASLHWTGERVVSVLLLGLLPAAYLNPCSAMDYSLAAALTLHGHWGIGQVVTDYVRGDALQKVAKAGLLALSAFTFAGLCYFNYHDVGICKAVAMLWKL

In the case of C=C(CN(C(=O)c1c(C(F)F)nn(C)c1F)C1CC1)c1ccc(Cl)cc1Cl [E8, enprocymid], the “inhibition rate (%), Pc” value [1] is reported as 76.33%, the “Yield increase rate (%)” value [2] is reported as 10.18% and the “inhibition rate (%), Pi” value [3] is reported as 81.97%. The “inhibition rate (%), Fo” value [4] was 87.33%, the “inhibition rate (%), Fp” value [5] was 85.33% and the Ki [6] was 281 ± 14 nM. For the same compound, the “inhibition rate (%), Aa” value [7] was 95.67%, the “DON inhibition rate (%)” value ([8]; 150 g a.i./ha) was 86.05% and the “DON inhibition rate (%)” value ([8]; 180 g a.i./ha) was 89.40%. For the same compound, the “DON content” value ([8]; 150 g a.i./ha) was 217.5 µg/kg, the “DON content” value ([8]; 180 g a.i./ha) was 165.3 µg/kg and the “EC50” value [9] was 0.5431 µg/mL (≈ 1.3 µM). The “Control efficiency (%)” value [10] was 88.81%, the “Control efficiency (%)” value [11] was 92.38% and the Toxicity level ([12]; by LC50 (96 h)) was “moderately toxic”. For the same compound, the “LC50 (96 h)” value ([12]; static test, 96 h) was 1.01 mg a.i./L, the “inhibition rate (%), Uv” value [13] was 100.00% and the “inhibition rate (%), Ss” value [14] was 74.67%. The “inhibition rate (%), Fg” value [15] was 97.31%, the “potency relative to PYD (IC50)” value ([16]; E8 IC50 vs PYD IC50, ScSDH) was ~1.3 fold and the IC50 ([16]; against ScSDH) was 30 ± 3 nM. For the same compound, the Species selectivity ([16]; ratio of Ki for porcine SDH and ScSDH) was 14.78, the Ki ([16]; read-out: Ki, Yeast, inhibition constant against ScSDH) was 19 ± 1 nM and the “inhibition rate (%), As” value [17] was 80.00%. The “EC50” value ([18]; WPM) was 0.0462 µg/mL (≈ 0.11 µM), the “activity against WPM relative to PYD” value [18] was “over 20 fold” and the “inhibition rate (%), Et” value [19] was 100.00%.

In the case of CC(C)(C)C(O)(CCc1ccc(Cl)cc1)Cn1cncn1 (centres unmarked) [tebuconazole], the “Control efficiency (%)” value [10] is reported as 84.45%.

For OCC1=C[C@H](N[C@H]2C[C@H](CO)[C@@H](O[C@@H]3O[C@H](CO)[C@@H](O)[C@H](O)[C@H]3O)[C@H](O)[C@H]2O)[C@H](O)[C@@H](O)[C@@H]1O [validamycin], the “Control efficiency (%)” value [10] was 48.42%.
